From ChEMBL document CHEMBL1146537, “Diterpenoids from Tetraclinis articulata that inhibit various human leukocyte functions” (J Nat Prod, 2003)

How the values were obtained:
Neutrophil [1] = assay: Inhibition of cytochalasin B and fMLP-stimulated human neutrophil degranulation assessed as inhibition of myeloperoxidase release at 10 uM preincubated for 5 mins; format: functional
How it was run: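 Neutrophils (2.5×10^6 cells/mL) preincubated 5 min at 37 °C with compound in ethanol (ethanol alone for controls). Then stimulated 10 min at 37 °C with cytochalasin B (10 μM) plus fMLP (10 nM).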

Neutrophil [2] = assay: Inhibition of TPA-induced chemiluminescence response in human neutrophils at 10 uM after 7 mins; format: functional
How it was run: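 Neutrophils (2.5×10^6/mL) with luminol (40 μM), stimulated by TPA (1 μM); light output counted after 7 min, chosen as time of maximal production.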

Neutrophil [3] = assay: Inhibition of cytochalasin B and fMLP-stimulated human neutrophil degranulation assessed as inhibition of elastase release at 10 uM preincubated for 5 mins measured after 20 mins; format: functional
How it was run: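 Neutrophils (2.5×10^6/mL) preincubated 5 min with compound or vehicle, then cytochalasin B (10 μM) + fMLP (10 nM), 10 min, 37 °C. Supernatant after 1200g spin at 4 °C, 10 min, reacted with Boc-L-alanine p-nitrophenyl ester (200 μM) 20 min, 37 °C; p-nitrophenol read at 414 nm. Direct enzyme inhibition checked by 5 min compound preincubation with stimulated supernatant before substrate.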

[4] = Cytotoxicity against human neutrophils up to 10 uM by MTT assay; format: cell-based; conditions: neutrophil

C=C[C@@]1(C)CC[C@H]2[C@](O)(CC[C@@H]3[C@]2(C)CCC[C@@]3(C)C=O)C1
inhibition at 10 µM (Neutrophil [1]): 47.8%
inhibition at 10 µM (Neutrophil [2]): 30.5%
inhibition at 10 µM (Neutrophil [3]): 17.8%
Activity [4]: Non-toxic

C=C[C@@]1(C)CC[C@H]2[C@](O)(CC[C@H]3[C@](C)(COC(C)=O)CCC[C@@]32C)C1
inhibition at 10 µM (Neutrophil [1]): 55.4%
inhibition at 10 µM (Neutrophil [2]): 6.5%
inhibition at 10 µM (Neutrophil [3]): 33.5%
Activity [4]: Non-toxic

C=C[C@@]1(C)CC[C@H]2[C@](O)(CC[C@H]3[C@](C)(CO)CCC[C@@]32C)C1
inhibition at 10 µM (Neutrophil [1]): 46.7%
inhibition at 10 µM (Neutrophil [2]): 1.8%
inhibition at 10 µM (Neutrophil [3]): 24.1%
Activity [4]: Non-toxic
